Entries after “also recorded” stand apart in the source; their conditions may differ. Read-outs that look alike come from different tables or passages of the source. Marks after values point to notes of the source that are not given here.
Tests used:
photosensitive epilepsy = conditions: cited from earlier work
Lennox–Gastaut syndrome = conditions: stable dosages over a 3-year period; cited from earlier work
[1] = target: recombinant human GABAARs (α1β2γ2) (Homo sapiens, UniProt P14867+P18507); format: cell-based; conditions: for Function relative efficacy, normalized toward zolpidem (1 µmol/L): Padsevonil 10 µmol/L; for Cl− currents evoked in the absence of GABA: no GABA, concentrations up to 30 µmol/L
Sequence of recombinant human GABAARs (α1β2γ2) (P14867 28-456): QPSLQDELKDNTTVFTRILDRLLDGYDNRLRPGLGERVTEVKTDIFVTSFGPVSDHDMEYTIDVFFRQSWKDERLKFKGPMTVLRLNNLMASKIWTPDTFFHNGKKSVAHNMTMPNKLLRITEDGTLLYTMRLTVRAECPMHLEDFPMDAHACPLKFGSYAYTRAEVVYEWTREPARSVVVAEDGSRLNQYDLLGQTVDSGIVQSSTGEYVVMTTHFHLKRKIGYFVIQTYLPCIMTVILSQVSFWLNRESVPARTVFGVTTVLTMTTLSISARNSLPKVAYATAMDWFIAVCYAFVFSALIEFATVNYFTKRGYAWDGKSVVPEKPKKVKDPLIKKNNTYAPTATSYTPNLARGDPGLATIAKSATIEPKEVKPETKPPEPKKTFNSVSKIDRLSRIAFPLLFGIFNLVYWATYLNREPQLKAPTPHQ
Sequence of recombinant human GABAARs (α1β2γ2) (P47870 25-512 partner limits assumed): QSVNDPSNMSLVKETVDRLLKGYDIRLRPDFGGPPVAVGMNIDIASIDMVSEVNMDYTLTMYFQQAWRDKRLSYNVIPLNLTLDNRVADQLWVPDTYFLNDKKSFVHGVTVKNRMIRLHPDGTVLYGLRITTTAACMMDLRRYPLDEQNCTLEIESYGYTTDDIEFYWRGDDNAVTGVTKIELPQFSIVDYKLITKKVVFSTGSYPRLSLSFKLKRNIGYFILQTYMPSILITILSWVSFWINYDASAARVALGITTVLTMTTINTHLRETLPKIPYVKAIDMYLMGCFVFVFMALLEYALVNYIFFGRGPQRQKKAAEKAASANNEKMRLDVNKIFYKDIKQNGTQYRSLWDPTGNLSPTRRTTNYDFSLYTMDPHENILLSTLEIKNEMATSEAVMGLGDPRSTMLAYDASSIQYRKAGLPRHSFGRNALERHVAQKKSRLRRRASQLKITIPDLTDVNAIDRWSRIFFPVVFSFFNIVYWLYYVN
Sequence of recombinant human GABAARs (α1β2γ2) (P18507 40-475): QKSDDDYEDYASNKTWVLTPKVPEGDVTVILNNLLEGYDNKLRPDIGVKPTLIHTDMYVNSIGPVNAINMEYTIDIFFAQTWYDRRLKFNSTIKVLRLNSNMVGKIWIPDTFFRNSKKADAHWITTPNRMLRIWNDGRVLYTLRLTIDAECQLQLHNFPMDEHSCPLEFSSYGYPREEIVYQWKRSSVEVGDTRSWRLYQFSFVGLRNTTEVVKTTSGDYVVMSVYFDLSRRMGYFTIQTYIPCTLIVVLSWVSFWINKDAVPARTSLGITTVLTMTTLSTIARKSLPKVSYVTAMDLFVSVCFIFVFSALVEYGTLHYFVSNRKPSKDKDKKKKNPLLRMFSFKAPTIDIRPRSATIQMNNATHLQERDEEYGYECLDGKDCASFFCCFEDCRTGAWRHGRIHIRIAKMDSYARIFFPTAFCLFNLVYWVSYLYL

[2] = target: human recombinant GABAA receptor α1β2γ2 (Homo sapiens, UniProt P14867+P18507); assay: Two-electrode voltage clamp in Xenopus oocytes, α1β2γ2; format: cell-based; conditions: for Function relative efficacy, normalized toward chlordiazepoxide (10 µmol/L): Padsevonil 10 µmol/L, GABA EC20, TEVC, α1β2γ2
Sequence of human recombinant GABAA receptor α1β2γ2 (P14867 28-456): as the sequence (P14867 28-456) above
Sequence of human recombinant GABAA receptor α1β2γ2 (P47870 25-512 partner limits assumed): as the sequence (P47870 25-512 partner limits assumed) above
Sequence of human recombinant GABAA receptor α1β2γ2 (P18507 40-475): as the sequence (P18507 40-475) above

[3] = target: human recombinant GABAA receptor α2β2γ2 (Homo sapiens, UniProt P18507+P47869); assay: Two-electrode voltage clamp in Xenopus oocytes, α2β2γ2; format: cell-based; conditions: for Function relative efficacy, normalized toward chlordiazepoxide (10 µmol/L): Padsevonil 10 µmol/L, GABA EC20, TEVC, α2β2γ2
Sequence of human recombinant GABAA receptor α2β2γ2 (P47869 29-451): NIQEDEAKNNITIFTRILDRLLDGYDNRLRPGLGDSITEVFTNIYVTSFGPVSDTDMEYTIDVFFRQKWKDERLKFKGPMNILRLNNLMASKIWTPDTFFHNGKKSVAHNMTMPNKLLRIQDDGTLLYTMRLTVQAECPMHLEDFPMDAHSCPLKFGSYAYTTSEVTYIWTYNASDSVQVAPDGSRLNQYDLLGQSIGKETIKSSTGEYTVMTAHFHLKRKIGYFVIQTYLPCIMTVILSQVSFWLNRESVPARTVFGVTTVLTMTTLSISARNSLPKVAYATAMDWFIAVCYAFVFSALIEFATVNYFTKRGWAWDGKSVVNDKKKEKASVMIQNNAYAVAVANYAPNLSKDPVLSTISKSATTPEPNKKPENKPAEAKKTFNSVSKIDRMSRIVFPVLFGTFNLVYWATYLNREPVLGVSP
Sequence of human recombinant GABAA receptor α2β2γ2 (P47870 25-512 partner limits assumed): as the sequence (P47870 25-512 partner limits assumed) above
Sequence of human recombinant GABAA receptor α2β2γ2 (P18507 40-475): as the sequence (P18507 40-475) above

[4] = target: human recombinant GABAA receptor α3β2γ2 (Homo sapiens, UniProt P18507+P34903); assay: Two-electrode voltage clamp in Xenopus oocytes, α3β2γ2; format: cell-based; conditions: for Function relative efficacy, normalized toward chlordiazepoxide (10 µmol/L): Padsevonil 10 µmol/L, GABA EC20, TEVC, α3β2γ2
Sequence of human recombinant GABAA receptor α3β2γ2 (P34903 29-492): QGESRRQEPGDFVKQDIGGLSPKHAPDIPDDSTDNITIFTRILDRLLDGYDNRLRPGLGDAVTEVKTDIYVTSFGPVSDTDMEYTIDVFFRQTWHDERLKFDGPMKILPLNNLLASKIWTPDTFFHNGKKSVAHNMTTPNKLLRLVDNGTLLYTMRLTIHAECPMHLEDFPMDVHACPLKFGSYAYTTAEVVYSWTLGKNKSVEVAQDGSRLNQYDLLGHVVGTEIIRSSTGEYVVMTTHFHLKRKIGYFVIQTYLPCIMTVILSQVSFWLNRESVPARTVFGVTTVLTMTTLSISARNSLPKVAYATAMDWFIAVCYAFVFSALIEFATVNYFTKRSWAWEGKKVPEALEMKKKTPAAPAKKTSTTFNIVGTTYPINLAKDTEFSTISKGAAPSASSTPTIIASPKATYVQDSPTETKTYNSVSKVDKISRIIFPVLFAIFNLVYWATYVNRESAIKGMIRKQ
Sequence of human recombinant GABAA receptor α3β2γ2 (P47870 25-512 partner limits assumed): as the sequence (P47870 25-512 partner limits assumed) above
Sequence of human recombinant GABAA receptor α3β2γ2 (P18507 40-475): as the sequence (P18507 40-475) above

[5] = target: human recombinant GABAA receptor α4β2γ2 (Homo sapiens, UniProt P18507+P48169); assay: Two-electrode voltage clamp in Xenopus oocytes, α4β2γ2; format: cell-based; conditions: TEVC; for Potentiation of the GABA (EC20) response on α4β2γ2 receptors: oocytes, Padsevonil 10 and 30 µmol/L, Ro 15-4513 1 µmol/L
Sequence of human recombinant GABAA receptor α4β2γ2 (P48169 36-554): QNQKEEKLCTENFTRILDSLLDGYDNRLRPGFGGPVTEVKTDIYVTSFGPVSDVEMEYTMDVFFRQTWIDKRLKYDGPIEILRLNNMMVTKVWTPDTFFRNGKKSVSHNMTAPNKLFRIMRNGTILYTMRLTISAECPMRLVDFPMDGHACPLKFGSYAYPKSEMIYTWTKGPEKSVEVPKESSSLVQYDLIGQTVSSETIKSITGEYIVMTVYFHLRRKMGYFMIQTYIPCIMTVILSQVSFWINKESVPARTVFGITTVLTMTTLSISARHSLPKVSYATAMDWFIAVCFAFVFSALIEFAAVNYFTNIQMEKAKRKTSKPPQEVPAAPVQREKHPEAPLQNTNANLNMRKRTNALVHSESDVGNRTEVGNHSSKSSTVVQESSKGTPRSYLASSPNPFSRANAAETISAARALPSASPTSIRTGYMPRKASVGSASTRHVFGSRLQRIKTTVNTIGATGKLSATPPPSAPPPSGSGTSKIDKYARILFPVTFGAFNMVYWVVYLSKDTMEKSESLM
Sequence of human recombinant GABAA receptor α4β2γ2 (P47870 25-512 partner limits assumed): as the sequence (P47870 25-512 partner limits assumed) above
Sequence of human recombinant GABAA receptor α4β2γ2 (P18507 40-475): as the sequence (P18507 40-475) above
Summary of the method: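 Human recombinant receptors expressed in Xenopus oocytes; automated two-electrode voltage clamp at −60 mV in frog Ringer (115 mM NaCl, 2.5 mM KCl, 1.8 mM CaCl₂, 10 mM HEPES, pH 7.2). Two 20 s GABA (EC₂₀) control applications 6 min apart; test compound pre-incubated 6 min, then co-applied with GABA for 20 s. Potentiation is I(GABA+drug)/I(GABA); EC50 from sigmoidal nonlinear fit.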

[6] = target: human recombinant GABAA receptor α5β2γ2 (Homo sapiens, UniProt P18507+P31644); assay: Two-electrode voltage clamp in Xenopus oocytes, α5β2γ2; format: cell-based; conditions: for Function relative efficacy, normalized toward chlordiazepoxide (10 µmol/L): Padsevonil 10 µmol/L, GABA EC20, TEVC, α5β2γ2
Sequence of human recombinant GABAA receptor α5β2γ2 (P31644 32-462): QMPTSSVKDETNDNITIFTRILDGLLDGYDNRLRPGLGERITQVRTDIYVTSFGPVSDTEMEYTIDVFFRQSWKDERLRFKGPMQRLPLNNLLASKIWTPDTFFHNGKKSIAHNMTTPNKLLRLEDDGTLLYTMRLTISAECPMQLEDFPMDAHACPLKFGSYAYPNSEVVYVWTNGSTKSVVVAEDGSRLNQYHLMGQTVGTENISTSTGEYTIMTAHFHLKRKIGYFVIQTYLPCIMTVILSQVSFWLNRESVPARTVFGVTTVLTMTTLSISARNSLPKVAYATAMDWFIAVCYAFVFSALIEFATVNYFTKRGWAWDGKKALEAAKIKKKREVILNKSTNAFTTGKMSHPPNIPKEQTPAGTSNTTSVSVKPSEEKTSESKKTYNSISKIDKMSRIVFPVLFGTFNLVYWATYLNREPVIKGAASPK
Sequence of human recombinant GABAA receptor α5β2γ2 (P47870 25-512 partner limits assumed): as the sequence (P47870 25-512 partner limits assumed) above
Sequence of human recombinant GABAA receptor α5β2γ2 (P18507 40-475): as the sequence (P18507 40-475) above
Summary of the method: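 Human α5β2γ2 receptors expressed in oocytes. GABA (EC₂₀) was applied twice for 20 s, 6 min apart, as control. Test compound (1 nmol/L–30 µmol/L) was preincubated 6 min, then co-applied with GABA for 20 s. EC₅₀ came from a sigmoidal fit of data normalized to maximal potentiation. Efficacy at 10 µmol/L was normalized to chlordiazepoxide 10 µmol/L. Mean ± SEM, n = 6–26.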

[7] = test system: native GABAARs in cultured rat primary cortical neurons; format: cell-based; conditions: manual patch clamp, rat primary neuronal cultures, GABA at EC20 as printed
SV2A [8] = conditions: cited from earlier work
[9] = target: B isoform of SV2 proteins; conditions: cited from earlier work
[10] = target: C isoform of SV2 proteins; conditions: cited from earlier work
[11] = target: recombinant GABAARs, benzodiazepine (BZD) binding site; conditions: cited from earlier work
SV2A [12] = conditions: cited from earlier work; remark: listed apart in the source
BZD site of GABAARs = conditions: cited from earlier work
[13] = test system: PTZ-induced clonic seizures; conditions: repeated = twice daily for 4 consecutive days; cited from earlier work
[14] = test system: treatment-resistant focal epilepsy; conditions: Phase IIa proof-of-concept trial; cited from earlier work

COCc1c(C(=O)OC(C)C)ncc2[nH]c3ccc(OCc4ccccc4)cc3c12 [Abecarnil]
Clinical efficacy / tolerance development (photosensitive epilepsy): without development of tolerance

CN1C(=O)CC(=O)N(c2ccccc2)c2cc(Cl)ccc21 [Clobazam]
Seizure control / tolerance development (Lennox–Gastaut syndrome): sustained seizure control

COCc1nn2c(CN3C[C@@H](CC(F)(F)Cl)CC3=O)c(C(F)(F)F)nc2s1 [Padsevonil, (4R)‐4‐(2‐chloro‐2,2‐difluoroethyl)‐1‐{[2‐(methoxymethyl)‐6‐(trifluoromethyl)imidazo[2,1‐b][1,3,4]thiadiazol‐5‐yl]methyl}pyrrolidin‐2‐one]
EC50 [1]: 138 ± 29 nM
Effect on maximal activation of the receptor ([1]; GABA 30 µmol/L (EC90), data not shown): does not overstimulate the receptor
Potentiation of the GABA (agonist) response ([1]; GABA at EC20 set to 100%, patch clamp, human α1β2γ2 in CHO): 167%
Function relative efficacy, normalized toward zolpidem (1 µmol/L) ([1]; GABA EC20, patch clamp, same cell): 41 ± 4%
Function relative efficacy, normalized toward zolpidem (1 µmol/L) ([1]; GABA EC20, patch clamp, same cell, listed as padsevonil): 41%
Relative efficacy, GABA EC20 response as % of that of zolpidem (1 µmol/L) ([1]; Padsevonil 30 µmol/L, GABA EC20, patch clamp, same cell): 35%
Cl− currents evoked in the absence of GABA [1]: did not elicit
Cl− currents evoked in the absence of GABA ([1]; listed as padsevonil): did not evoke
EC50 [2]: 295 nM
Function relative efficacy, normalized toward chlordiazepoxide (10 µmol/L) [2]: 60 ± 6%
Function relative efficacy, normalized toward chlordiazepoxide (10 µmol/L) ([2]; listed as padsevonil): 60%
Higher potency for receptors with α1 or α5 subunits than for those with α2 or α3 subunits ([2]; TEVC, oocytes, α1/α5 versus α2/α3): approximately sixfold
EC50 [3]: 1740 ± 258 nM
Function relative efficacy, normalized toward chlordiazepoxide (10 µmol/L) [3]: 26 ± 4 (n = 13) ^b %
Function relative efficacy, normalized toward chlordiazepoxide (10 µmol/L) ([3]; listed as padsevonil): 26%
EC50 [4]: 2090 ± 227 nM
Function relative efficacy, normalized toward chlordiazepoxide (10 µmol/L) [4]: 56 ± 6 (n = 18) ^b %
Function relative efficacy, normalized toward chlordiazepoxide (10 µmol/L) ([4]; listed as padsevonil): 56%
Potentiation of the GABA (EC20) response on α4β2γ2 receptors [5]: did not potentiate; also recorded: does not activate
Potentiation of the GABA (EC20) response on α4β2γ2 receptors ([5]; listed as padsevonil): no activity was observed
Function EC50, potentiation of GABA EC20 ([5]; α4β2γ2 in Xenopus oocytes): No potentiation
EC50 [6]: 281 ± 73 nM
Function relative efficacy, normalized toward chlordiazepoxide (10 µmol/L) [6]: 41 ± 10 (n = 10) ^b %
Function relative efficacy, normalized toward chlordiazepoxide (10 µmol/L) ([6]; listed as padsevonil): 41%
pEC50, potentiation of neuronal GABAAR activity [7]: 6.68
Dissociation kinetics from SV2A (SV2A [8]; compared with LEV and BRV): significantly slower dissociation kinetics
Affinity for SV2A relative to LEV (SV2A [8]; radioligand displacement): ~2000 fold
Affinity for SV2A relative to brivaracetam (BRV) (SV2A [8]; radioligand displacement): approximately 100 fold
pKi SV2A (SV2A [8]; radioligand displacement): 8.5
pKi SV2B [9]: 7.9
pKi SV2C [10]: 8.5
pKi benzodiazepine (BZD) binding site [11]: 6.4
SV2A occupancy ED50 (SV2A [12]; in vivo, mice): 0.2 mg/kg
SV2A occupancy at doses highly active in models of drug-resistant epilepsy (SV2A [12]; nonclinical studies): > 95%
BZD site occupancy ED50 (BZD site of GABAARs; in vivo, mice): 36 mg/kg
Occupancy on GABAARs at doses highly active in models of drug-resistant epilepsy (BZD site of GABAARs; nonclinical studies): < 20%
Tolerance: increase of PTZ seizure threshold after acute versus repeated dosing [13]: tolerance was not developed
Clinical efficacy [14]: robust efficacy

CCOC(=O)c1ncn2c1CN(C)C(=O)c1cc(N=[N+]=[N-])ccc1-2 [Ro 15‐4513, reference compound]
Potentiation of the GABA (EC20) response on α4β2γ2 receptors [5]: potentiated

Cc1ccc(-c2nc3ccc(C)cn3c2CC(=O)N(C)C)cc1 [zolpidem, Zolpidem, reference compound]
Potentiation of the GABA (EC20) response on α4β2γ2 receptors [5]: insensitive

Source: PMC7383892 (Epilepsia, 2020)
